Laboratory results taken from ChEMBL document CHEMBL1134631 (J Med Chem, 2001).

Assays:
Format in all cases: functional
[1] = test system: Rattus norvegicus; experiment: Percent inhibition of paw volume increase in carrageenan-induced rat after a dose of 120 mg/kg was administered and observed after 6 hours of incubation
[2] = species on record: Homo sapiens; experiment: Percent ibuprofen detected after 6 hr incubation in human plasma.
How it was run: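 Compound (0.0438 µmol) in 5 µL acetonitrile added to 495 µL human plasma at 37 °C and incubated 6 h. Diluted with acetonitrile containing 0.1% TFA and centrifuged (9600g, 15 min). […] Expressed as %, mean ± SEM.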

[3] = test system: Rattus norvegicus; experiment: Percent inhibition of paw volume increase in carrageenan-induced rat after a dose of 120 mg/kg was administered and observed after 4 hours of incubation
[4] = Antiaggregatory effect against arachidonic acid induced platelet aggregation from the human platelet rich plasma(PRP) in the presence of oxyhemoglobin (HbO2)
How it was run: (§1)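 Human citrated blood spun at 200g for 20 min to give PRP. Compound or DMSO (maximum 0.5%) added 10 min before arachidonic acid (0.5-1 mM, chosen to give 85-95% of maximal aggregation). Oxyhaemoglobin 40 µM final added 12 min before the activator. Light transmission read for 5 min at 37 °C with stirring. […] Mean ± SEM, n = 5.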

[5] = test system: Rattus norvegicus; experiment: Alcerogenic property after intragastric administration to conscious rats for 6 hrs
How it was run: (§2)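 Male Wistar rats (180-200 g), fasted 24 h with water allowed, groups of n = 6. […] Killed 6 h after dosing. Stomachs opened along the lesser curvature and examined under a stereomicroscope. Each haemorrhagic lesion was scored by greatest length (<1 mm = 1; 1-2 mm = 2; >2 mm = length in mm). Summed as lesion index, mean ± SEM.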

[6] = species on record: Homo sapiens; experiment: Percent ibuprofen detected after 2 hr incubation in acidic medium (pH=1) […]
How it was run: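 Compound (0.25 mM) in acetonitrile added to HCl solution at pH 1, 37 °C, incubated 2 h.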

[7] = species on record: Homo sapiens; experiment: Compound was evaluated for nitric oxide release (stimulate nitric oxide synthase) in human plasma
[8] = test system: Rattus norvegicus; experiment: Percent inhibition of paw volume increase in carrageenan-induced rat after a dose of 40 mg/kg was administered and observed after 6 hours of incubation
[9] = test system: Rattus norvegicus; experiment: Ulcerogenic property after intragastric administration to conscious rats for 6 hrs; how it was run: as §2
[10] = test system: Rattus norvegicus; experiment: Percent inhibition of paw volume increase in carrageenan-induced rat after a dose of 40 mg/kg was administered and observed after 4 hours of incubation
[11] = Antiaggregatory effect against arachidonic acid induced platelet aggregation from the human platelet rich plasma(PRP) in the presence of oxyheamoglobin(HbO2, 40 uM); how it was run: as §1
[12] = test system: Rattus norvegicus; experiment: Ulcerogenic property after intragastric administration to conscious rats after 6 hours of incubation; how it was run: as §2

| IC50 [4] [µM] | IC50 [11] [µM] | SMILES | inhibition in vivo at 120 mg/kg [1] [%] | Ibuprofen [2] [%] | inhibition in vivo at 120 mg/kg [3] [%] | Lesion index [5] [mm] | Ibuprofen [6] [%] | NO2- (mol/mol) [7] [%] | inhibition in vivo at 40 mg/kg [8] [%] | Lesion index [9] [mm] | inhibition in vivo at 40 mg/kg [10] [%] | Lesion index [12] [mm] |
| --- | --- | --- | --- | --- | --- | --- | --- | --- | --- | --- | --- | --- |
| 57.5 | – | CC(C)Cc1ccc(C(C)C(=O)OCCCO[N+](=O)[O-])cc1 (stereo not given) | 40 | 27.1 | 41.8 | 0.7 | 22.3 | 3.2 | – | – | – | – |
| – | – | CCCOC(=O)C(C)c1ccc(CC(C)C)cc1 (stereo not given) | – | 22.9 | – | – | 11.7 | – | 49.6 | 3.8 | 37.6 | – |
| – | 2.69 | CC(C)Cc1ccc(C(C)C(=O)OCCCOc2no[n+]([O-])c2S(=O)(=O)c2ccccc2)cc1 (stereo not given) | – | 46.8 | – | – | 12.9 | 34.7 | 41.5 | – | 37.4 | 0 |
| – | – | CC(C)Cc1ccc(C(C)C(=O)OCCCOc2nonc2Sc2ccccc2)cc1 (stereo not given) | 54.4 | 8.9 | 48.3 | – | 6.1 | – | – | 1.3 | – | – |
| – | – | CC(C)Cc1ccc(C(C)C(=O)OCCCOc2no[n+]([O-])c2Sc2ccccc2)cc1 (stereo not given) | 36.2 | 35.6 | 40.7 | – | 6.5 | 9.5 | – | 0 | – | – |
| – | – | CC(C)Cc1ccc(C(C)C(=O)OCCCOc2nonc2S(=O)(=O)c2ccccc2)cc1 (stereo not given) | – | 26 | – | – | 13 | – | 63.3 | 5.7 | 52.8 | – |
